From ChEMBL document CHEMBL4270649 (Eur J Med Chem, 2018)
Active and inactive are the calls of the source. No cut-off for these calls is given here.

What was measured:
[1] = target: T1, Dual specificity tyrosine-phosphorylation-regulated kinase 1B (Homo sapiens, UniProt Q9Y463); conditions: 0.25 h, read-out: INH
[2] = target: T1, Dual specificity tyrosine-phosphorylation-regulated kinase 1B; experiment: Inhibition of full length recombinant human GST-tagged DYRK1B expressed in baculovirus expression system using KKISGRLSPIMTEQ-NH2 as substrate after 15 mins in presence of 15 uM [gamma32P]ATP by phosphor imaging analysis
[3] = Cytotoxicity against human HeLa cells assessed as cell viability at 3 uM after 3 days by XTT assay relative to control; format: cell-based; conditions: read-out: Activity
[4] = Cytotoxicity against human HeLa cells assessed as cell viability at 1 uM after 3 days by XTT assay relative to control; format: cell-based; conditions: read-out: Activity
[5] = Cytotoxicity against human HeLa cells assessed as cell viability at 10 uM after 3 days by XTT assay relative to control; format: cell-based; conditions: read-out: Activity
[6] = Half life in human liver S9 fraction at 0.3 uM in presence of NADP+/UDPGA by LC-MS/MS analysis; format: ADME, subcellular
Outline: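 Compound was incubated with human S9 fraction and samples were taken at defined time points. Remaining parent was quantified by LC-MS/MS: ESI triple quadrupole, RP C18 column, water/acetonitrile with 0.1% TFA, 5–100% B over 7 min at 400 µL/min. Half-life was calculated from the remaining-parent data.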

[7] = target: Dual specificity protein kinase CLK2 (Homo sapiens) (UniProt P49760); experiment: Inhibition of human GST-tagged CLK2 expressed in baculovirus expression system at 1.25 uM in presence of 100 uM ATP relative to control
[8] = target: Myosin light chain kinase 2, skeletal/cardiac muscle (Homo sapiens) (UniProt Q9H1R3); experiment: Inhibition of human full length GST-tagged MLCK2 expressed in baculovirus expression system at 1.25 uM in presence of 100 uM ATP relative to control
[9] = target: Dual specificity protein kinase CLK1 (Homo sapiens, UniProt P49759); experiment: Inhibition of recombinant human GST-tagged CLK1 (129 to 484 residues) expressed in Escherichia coli using GRSRSRSRSRSRSRSR as substrate after 15 mins in presence of 15 uM [gamma32P]ATP by phosphor imaging analysis
[10] = target: T2, Dual specificity tyrosine-phosphorylation-regulated kinase 1A (Homo sapiens, UniProt Q13627); experiment: Inhibition of recombinant human N-terminal His6-tagged DYRK1A expressed in Escherichia coli BL21(DE3) at 1.25 uM using KKISGRLSPIMTEQ-NH2 as substrate after 15 mins in presence of 15 uM [gamma32P]ATP by phosphor imaging analysis relative to control
[11] = target: T3, Serine/threonine-protein kinase haspin (Homo sapiens, UniProt Q8TF76); experiment: Inhibition of human GST-tagged haspin expressed in baculovirus expression system in presence of 100 uM ATP
T3 sequence (Q8TF76 whole entry): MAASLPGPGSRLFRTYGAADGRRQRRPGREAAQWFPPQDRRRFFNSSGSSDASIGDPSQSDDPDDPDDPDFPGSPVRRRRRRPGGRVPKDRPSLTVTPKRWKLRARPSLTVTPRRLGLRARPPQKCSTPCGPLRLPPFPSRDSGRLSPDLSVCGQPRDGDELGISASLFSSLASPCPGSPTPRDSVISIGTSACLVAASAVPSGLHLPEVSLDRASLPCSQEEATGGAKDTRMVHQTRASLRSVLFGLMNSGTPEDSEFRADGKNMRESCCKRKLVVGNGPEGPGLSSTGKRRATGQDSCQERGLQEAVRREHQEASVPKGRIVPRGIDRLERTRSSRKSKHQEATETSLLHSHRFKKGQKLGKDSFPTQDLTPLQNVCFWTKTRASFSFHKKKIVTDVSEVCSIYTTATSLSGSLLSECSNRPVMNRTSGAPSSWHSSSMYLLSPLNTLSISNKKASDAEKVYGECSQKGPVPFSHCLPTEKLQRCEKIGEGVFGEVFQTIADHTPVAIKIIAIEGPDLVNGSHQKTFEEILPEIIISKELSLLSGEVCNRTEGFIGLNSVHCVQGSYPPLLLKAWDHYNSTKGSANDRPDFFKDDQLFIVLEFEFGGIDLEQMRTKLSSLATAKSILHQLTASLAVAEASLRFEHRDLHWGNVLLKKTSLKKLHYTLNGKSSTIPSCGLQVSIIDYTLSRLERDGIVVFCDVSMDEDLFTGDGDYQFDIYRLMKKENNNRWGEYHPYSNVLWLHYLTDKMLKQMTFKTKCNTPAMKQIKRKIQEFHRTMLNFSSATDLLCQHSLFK

[12] = target: SRSF protein kinase 1 (Homo sapiens) (UniProt Q96SB4); experiment: Inhibition of full length human His-tagged SRPK1 expressed in baculovirus expression system at 1.25 uM in presence of 100 uM ATP relative to control
[13] = target: T2, Dual specificity tyrosine-phosphorylation-regulated kinase 1A; experiment: Inhibition of recombinant human N-terminal His6-tagged DYRK1A expressed in Escherichia coli BL21(DE3) using KKISGRLSPIMTEQ-NH2 as substrate after 15 mins in presence of 15 uM [gamma32P]ATP by phosphor imaging analysis
[14] = target: T4, Serine/threonine-protein kinase 17A (Homo sapiens) (UniProt Q9UEE5); experiment: Inhibition of full length human GST-tagged STK17A expressed in baculovirus expression system at 1.25 uM in presence of 100 uM ATP relative to control
T4 sequence (whole entry): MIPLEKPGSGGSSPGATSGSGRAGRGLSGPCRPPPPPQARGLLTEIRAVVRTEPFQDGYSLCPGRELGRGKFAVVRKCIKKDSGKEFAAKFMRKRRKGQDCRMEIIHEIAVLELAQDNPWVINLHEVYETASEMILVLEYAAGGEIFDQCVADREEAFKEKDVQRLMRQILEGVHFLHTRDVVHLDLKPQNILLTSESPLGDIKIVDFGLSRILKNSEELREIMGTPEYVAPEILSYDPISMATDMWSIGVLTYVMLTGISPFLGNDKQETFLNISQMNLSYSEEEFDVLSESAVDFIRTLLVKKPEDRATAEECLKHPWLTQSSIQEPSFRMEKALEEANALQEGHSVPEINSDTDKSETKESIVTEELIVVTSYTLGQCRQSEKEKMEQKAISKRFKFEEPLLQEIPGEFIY

[15] = target: T3, Serine/threonine-protein kinase haspin; experiment: Inhibition of human GST-tagged haspin expressed in baculovirus expression system at 1.25 uM in presence of 100 uM ATP relative to control
[16] = target: Homeodomain-interacting protein kinase 1 (Homo sapiens) (UniProt Q86Z02); experiment: Inhibition of human GST-tagged HIPK1 expressed in baculovirus expression system at 1.25 uM in presence of 100 uM ATP relative to control
[17] = target: BDNF/NT-3 growth factors receptor (Homo sapiens) (UniProt Q16620); experiment: Inhibition of human His-tagged TRK-B expressed in baculovirus expression system at 1.25 uM in presence of 100 uM ATP relative to control
[18] = target: Serine/threonine-protein kinase pim-1 (Homo sapiens) (UniProt P11309); experiment: Inhibition of full length human His-tagged PIM1 expressed in baculovirus expression system at 1.25 uM in presence of 100 uM ATP relative to control
[19] = target: Cyclin-dependent kinase 5/CDK5 activator 1 (Homo sapiens) (UniProt Q00535+Q15078); experiment: Inhibition of full length human GST/His-tagged CDK5/p25 expressed in baculovirus expression system at 1.25 uM in presence of 100 uM ATP by Z'-Lyte assay relative to control
[20] = target: T2, Dual specificity tyrosine-phosphorylation-regulated kinase 1A; experiment: Inhibition of DYRK1A in human HeLa cells harboring GFP-SF3b1-NT assessed as reduction in SF3b1 phosphorylation at T343 residue after 18 hrs by Western blot analysis; format: cell-based
[21] = target: Casein kinase I isoform delta (Homo sapiens) (UniProt P48730); experiment: Inhibition of CK1delta (unknown origin) at 1.25 uM in presence of 100 uM ATP relative to control
Casein kinase I isoform delta (Homo sapiens), sequence (P48730 whole entry, looked up, canonical isoform): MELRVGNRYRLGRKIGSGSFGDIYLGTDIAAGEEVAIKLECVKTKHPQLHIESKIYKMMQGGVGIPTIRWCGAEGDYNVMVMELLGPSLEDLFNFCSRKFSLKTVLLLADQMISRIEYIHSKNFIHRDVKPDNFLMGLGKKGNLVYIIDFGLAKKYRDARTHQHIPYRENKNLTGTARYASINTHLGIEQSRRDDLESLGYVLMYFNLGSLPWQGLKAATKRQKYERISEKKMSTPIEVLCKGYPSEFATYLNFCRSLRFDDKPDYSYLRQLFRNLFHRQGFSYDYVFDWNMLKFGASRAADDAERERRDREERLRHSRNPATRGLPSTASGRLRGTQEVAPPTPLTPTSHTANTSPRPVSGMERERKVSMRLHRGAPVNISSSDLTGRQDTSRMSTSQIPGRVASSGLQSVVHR

T1 sequence (Q9Y463 whole entry): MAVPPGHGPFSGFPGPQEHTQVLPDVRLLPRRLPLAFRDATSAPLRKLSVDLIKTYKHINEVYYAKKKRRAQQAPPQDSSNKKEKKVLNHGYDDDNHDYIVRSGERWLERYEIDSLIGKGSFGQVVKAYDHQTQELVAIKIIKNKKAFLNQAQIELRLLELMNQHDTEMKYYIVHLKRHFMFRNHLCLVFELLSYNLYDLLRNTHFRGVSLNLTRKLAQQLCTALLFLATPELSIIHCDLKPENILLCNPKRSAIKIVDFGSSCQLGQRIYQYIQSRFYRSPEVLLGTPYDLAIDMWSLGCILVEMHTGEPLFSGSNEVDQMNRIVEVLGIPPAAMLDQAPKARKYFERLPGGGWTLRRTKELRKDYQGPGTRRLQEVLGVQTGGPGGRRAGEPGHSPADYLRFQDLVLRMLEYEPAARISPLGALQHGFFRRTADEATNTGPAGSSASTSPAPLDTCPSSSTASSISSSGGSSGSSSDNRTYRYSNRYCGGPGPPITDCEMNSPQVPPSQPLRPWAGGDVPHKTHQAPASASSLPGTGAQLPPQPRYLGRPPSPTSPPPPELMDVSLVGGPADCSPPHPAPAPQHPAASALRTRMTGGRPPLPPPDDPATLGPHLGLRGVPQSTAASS
Cyclin-dependent kinase 5/CDK5 activator 1 (Homo sapiens), sequence (Q00535 whole entry): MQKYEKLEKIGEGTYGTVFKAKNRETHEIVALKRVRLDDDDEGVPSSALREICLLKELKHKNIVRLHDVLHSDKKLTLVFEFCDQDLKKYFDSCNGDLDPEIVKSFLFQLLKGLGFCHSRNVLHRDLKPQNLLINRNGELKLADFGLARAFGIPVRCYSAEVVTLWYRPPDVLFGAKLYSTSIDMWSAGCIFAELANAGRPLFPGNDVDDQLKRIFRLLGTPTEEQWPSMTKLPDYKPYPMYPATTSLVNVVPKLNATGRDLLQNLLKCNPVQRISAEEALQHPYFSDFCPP
Cyclin-dependent kinase 5/CDK5 activator 1 (Homo sapiens), sequence (Q15078 99-307 partner limits assumed): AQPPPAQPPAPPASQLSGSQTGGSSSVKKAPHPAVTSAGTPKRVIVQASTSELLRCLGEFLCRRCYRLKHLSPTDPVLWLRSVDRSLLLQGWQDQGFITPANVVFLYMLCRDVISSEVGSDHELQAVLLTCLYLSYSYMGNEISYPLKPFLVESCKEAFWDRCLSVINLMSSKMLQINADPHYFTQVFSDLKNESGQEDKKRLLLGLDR
BDNF/NT-3 growth factors receptor (Homo sapiens), sequence (Q16620 32-822 limits assumed): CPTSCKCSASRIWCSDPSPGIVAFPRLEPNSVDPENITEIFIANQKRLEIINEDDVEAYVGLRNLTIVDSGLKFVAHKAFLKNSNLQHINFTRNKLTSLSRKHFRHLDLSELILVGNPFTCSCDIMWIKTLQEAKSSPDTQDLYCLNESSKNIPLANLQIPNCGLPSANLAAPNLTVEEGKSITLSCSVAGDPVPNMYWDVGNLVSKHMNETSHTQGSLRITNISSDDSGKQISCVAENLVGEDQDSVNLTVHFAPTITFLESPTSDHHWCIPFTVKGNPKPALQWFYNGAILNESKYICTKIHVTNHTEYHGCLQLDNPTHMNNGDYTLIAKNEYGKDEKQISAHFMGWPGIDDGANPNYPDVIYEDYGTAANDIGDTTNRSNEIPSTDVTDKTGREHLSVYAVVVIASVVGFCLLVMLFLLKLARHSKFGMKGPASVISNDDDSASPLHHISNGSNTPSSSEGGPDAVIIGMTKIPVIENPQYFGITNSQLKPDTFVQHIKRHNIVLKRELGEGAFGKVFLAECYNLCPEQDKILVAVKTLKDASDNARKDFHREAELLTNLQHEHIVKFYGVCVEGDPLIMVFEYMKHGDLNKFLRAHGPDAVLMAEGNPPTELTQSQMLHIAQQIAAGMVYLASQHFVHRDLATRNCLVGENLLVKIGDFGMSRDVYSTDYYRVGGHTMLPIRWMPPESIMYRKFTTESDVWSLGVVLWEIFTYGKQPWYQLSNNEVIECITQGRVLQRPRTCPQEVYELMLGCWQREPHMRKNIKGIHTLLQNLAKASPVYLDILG
Myosin light chain kinase 2, skeletal/cardiac muscle (Homo sapiens), sequence (Q9H1R3 whole entry, the tested form may be a part): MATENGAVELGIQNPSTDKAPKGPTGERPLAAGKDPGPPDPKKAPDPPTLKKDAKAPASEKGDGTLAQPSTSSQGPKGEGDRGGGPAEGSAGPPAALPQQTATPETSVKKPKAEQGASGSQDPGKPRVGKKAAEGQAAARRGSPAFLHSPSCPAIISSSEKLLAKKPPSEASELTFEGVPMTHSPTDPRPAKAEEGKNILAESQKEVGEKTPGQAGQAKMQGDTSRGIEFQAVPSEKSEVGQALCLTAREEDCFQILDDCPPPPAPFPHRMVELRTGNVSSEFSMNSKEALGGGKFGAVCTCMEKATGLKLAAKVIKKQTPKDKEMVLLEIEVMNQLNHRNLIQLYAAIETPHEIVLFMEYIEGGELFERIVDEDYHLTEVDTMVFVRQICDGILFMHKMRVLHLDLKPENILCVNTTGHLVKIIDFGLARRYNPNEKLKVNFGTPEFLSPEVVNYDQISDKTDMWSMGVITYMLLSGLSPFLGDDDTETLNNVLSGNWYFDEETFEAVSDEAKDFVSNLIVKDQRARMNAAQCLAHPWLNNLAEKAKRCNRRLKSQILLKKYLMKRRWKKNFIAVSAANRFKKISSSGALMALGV
SRSF protein kinase 1 (Homo sapiens), sequence (Q96SB4 whole entry): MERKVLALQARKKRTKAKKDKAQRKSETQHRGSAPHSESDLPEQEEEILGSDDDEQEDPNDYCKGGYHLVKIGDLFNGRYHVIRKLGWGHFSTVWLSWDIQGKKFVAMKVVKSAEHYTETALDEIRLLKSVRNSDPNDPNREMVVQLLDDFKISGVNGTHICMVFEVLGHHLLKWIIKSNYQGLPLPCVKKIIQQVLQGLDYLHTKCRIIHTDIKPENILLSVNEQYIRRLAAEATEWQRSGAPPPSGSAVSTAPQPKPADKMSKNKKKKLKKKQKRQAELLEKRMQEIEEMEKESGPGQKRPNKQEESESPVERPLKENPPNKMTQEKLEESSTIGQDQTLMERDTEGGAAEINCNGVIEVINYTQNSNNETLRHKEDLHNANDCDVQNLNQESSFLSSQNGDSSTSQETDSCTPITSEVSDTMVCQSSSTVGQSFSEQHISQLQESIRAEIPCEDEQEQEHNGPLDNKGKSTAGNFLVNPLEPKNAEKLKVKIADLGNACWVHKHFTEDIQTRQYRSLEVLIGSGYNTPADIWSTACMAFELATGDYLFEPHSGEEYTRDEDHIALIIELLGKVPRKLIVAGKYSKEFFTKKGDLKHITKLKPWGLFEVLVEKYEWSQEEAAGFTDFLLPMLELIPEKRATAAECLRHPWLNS
Serine/threonine-protein kinase pim-1 (Homo sapiens), sequence (P11309 whole entry, looked up): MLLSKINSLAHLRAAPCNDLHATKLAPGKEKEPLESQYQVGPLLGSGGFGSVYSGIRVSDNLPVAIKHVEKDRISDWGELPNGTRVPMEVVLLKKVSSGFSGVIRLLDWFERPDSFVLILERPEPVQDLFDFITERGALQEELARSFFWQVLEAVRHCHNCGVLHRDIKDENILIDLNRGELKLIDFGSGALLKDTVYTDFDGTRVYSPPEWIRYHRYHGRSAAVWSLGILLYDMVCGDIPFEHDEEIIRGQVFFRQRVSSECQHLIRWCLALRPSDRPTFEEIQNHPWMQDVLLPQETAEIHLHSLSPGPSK
Dual specificity protein kinase CLK2 (Homo sapiens), sequence (P49760 whole entry, looked up): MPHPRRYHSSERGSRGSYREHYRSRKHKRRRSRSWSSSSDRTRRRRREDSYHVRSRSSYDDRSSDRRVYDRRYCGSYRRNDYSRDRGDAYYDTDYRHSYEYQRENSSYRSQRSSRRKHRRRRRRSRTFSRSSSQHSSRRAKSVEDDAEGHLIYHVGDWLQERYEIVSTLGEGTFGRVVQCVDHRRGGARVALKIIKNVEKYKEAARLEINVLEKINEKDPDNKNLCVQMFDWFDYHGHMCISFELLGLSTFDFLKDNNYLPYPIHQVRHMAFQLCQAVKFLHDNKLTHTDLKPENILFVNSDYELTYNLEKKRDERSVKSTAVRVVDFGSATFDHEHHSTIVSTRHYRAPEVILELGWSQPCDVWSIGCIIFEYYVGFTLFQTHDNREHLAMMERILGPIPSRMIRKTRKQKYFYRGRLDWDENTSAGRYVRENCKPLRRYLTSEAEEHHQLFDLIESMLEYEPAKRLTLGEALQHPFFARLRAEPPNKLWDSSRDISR
Dual specificity protein kinase CLK1, sequence (P49759 whole entry, the tested form may be a part): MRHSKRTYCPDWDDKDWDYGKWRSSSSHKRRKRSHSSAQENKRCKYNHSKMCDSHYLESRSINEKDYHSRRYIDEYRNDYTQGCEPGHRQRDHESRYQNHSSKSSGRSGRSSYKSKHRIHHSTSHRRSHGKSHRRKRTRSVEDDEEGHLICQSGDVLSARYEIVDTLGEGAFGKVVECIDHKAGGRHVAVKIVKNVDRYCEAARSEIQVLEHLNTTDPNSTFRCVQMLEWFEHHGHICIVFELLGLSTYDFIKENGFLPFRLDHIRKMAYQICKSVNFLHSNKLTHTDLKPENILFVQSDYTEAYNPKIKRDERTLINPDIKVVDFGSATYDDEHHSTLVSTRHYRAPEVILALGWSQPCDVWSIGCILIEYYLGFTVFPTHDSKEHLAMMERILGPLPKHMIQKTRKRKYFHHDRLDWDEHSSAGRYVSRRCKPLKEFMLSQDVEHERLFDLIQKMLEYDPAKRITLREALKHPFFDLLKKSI

| Compound | inhibition at 0.25 µM [1] | IC50 [2] | also measured |
| --- | --- | --- | --- |
| CS(=O)(=O)Nc1cncc(-c2cc(-c3cccnc3)cs2)c1 | 23.5% |  |  |
| O=C(CN1CCCCC1)Nc1cncc(-c2cc(-c3cccnc3)cs2)c1 | 51.8% |  |  |
| CCN(C(=O)C1CC1)c1cncc(-c2cc(-c3cccnc3)cs2)c1 | 14.6% |  |  |
| CC(=O)Nc1cncc(-c2cc(-c3cccnc3)cs2)c1 | 40.3% |  | viability at 72 h, 3 µM [3]: 95%; viability at 72 h, 1 µM [4]: 98%; viability at 72 h, 10 µM [5]: 83% |
| O=C(CN1CCOCC1)Nc1cncc(-c2cc(-c3cccnc3)cs2)c1 | 13.9% |  |  |
| O=C(Nc1cncc(-c2cccs2)c1)C1CC1 | 0% |  |  |
| CN[C@@H]1C[C@H]2O[C@@](C)([C@@H]1OC)n1c3ccccc3c3c4c(c5c6ccccc6n2c5c31)C(=O)NC4 [STAUROSPORINE] |  |  | viability at 72 h, 1 µM [4]: 33% |
| CCC(=O)Nc1cncc(-c2cc(-c3cccnc3)cs2)c1 | 49.3% |  |  |
| CN(C(=O)C1CC1)c1cncc(-c2cc(-c3cccnc3)cs2)c1 | 0.9% |  |  |
| O=C(Cc1nnn[nH]1)Nc1cncc(-c2cc(-c3cccnc3)cs2)c1 | 38.5% |  |  |

Second part, led by results:

| inhibition at 0.25 µM [1] | IC50 [2] | Compound | also measured |
| --- | --- | --- | --- |
| 62.7% | 0.132 µM | O=C(Nc1cncc(-c2cc(-c3cccnc3)cs2)c1)C1CCNC1 (stereo not given) |  |
| 57% |  | CCn1cc(-c2csc(-c3cncc(NC(=O)C4CC4)c3)c2)cn1 |  |
| 78.6% | 0.0671 µM | Cn1cc(-c2csc(-c3cncc(NC(=O)C4CC4)c3)c2)cn1 |  |
| 81% | 0.219 µM | O=C(Nc1cncc(-c2cc(-c3cccnc3)cs2)c1)C1CCC1 |  |
| 58.1% | 0.138 µM | O=C(Nc1cncc(-c2cc(-c3cn[nH]c3)cs2)c1)C1CC1 | half-life at 0.3 µM [6]: 2.45 h |
| 34.9% |  | CC(C)(C)OC(=O)N1CCC(C(=O)Nc2cncc(-c3cc(-c4cccnc4)cs3)c2)C1 (stereo not given) |  |
| 65.7% | 0.0988 µM | CCCn1cc(-c2csc(-c3cncc(NC(=O)C4CC4)c3)c2)cn1 |  |
| 40% | 0.0729 µM | O=C(Nc1cncc(-c2cc(-c3cccnc3)cs2)c1)C1CC1 | inhibition [7]: 21%; inhibition [8]: 12.1%; IC50 [9]: 0.27 µM; inhibition [10]: 89%; IC50 [11]: 0.0763 µM; half-life at 0.3 µM [6]: 2.4 h; inhibition [12]: 2%; viability at 72 h, 3 µM [3]: 102%; IC50 [13]: 0.0032 µM; viability at 72 h, 1 µM [4]: 99%; inhibition [14]: 51.3%; inhibition at 1.25 µM [15]: 72%; inhibition [16]: 1%; viability at 72 h, 10 µM [5]: 98%; inhibition [17]: 8%; inhibition [18]: inactive; inhibition [19]: 1%; IC50 [20]: 0.043 µM; inhibition [20]: Dose-dependent effect; inhibition [21]: 4% |
| 0.7% |  | CC(C)n1cc(-c2csc(-c3cncc(NC(=O)C4CC4)c3)c2)cn1 |  |
| 51% |  | O=C(Nc1cncc(-c2cc(-c3cccnc3)cs2)c1)C1CCCCC1 |  |
